Consider 14 compounds from PubChem BioAssay.

The source made the active and inactive calls.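 The calls were made as follows, unless noted: active = inhibition of the reporter signal at or above 50%; inactive = inhibition below 50%.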

Assay [1] is described as follows: inhibitors of TNFa-induced NFkB p65 translocation, primary screen, imaging, HUVEC, MLSMR starter and 10KST1 sets (AID 438;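 active = inhibition above 20% together with a positive visual image hit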;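 also: compound added about 3h40 before a 20 min TNFalpha stimulation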;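 as to inhibition: signal is the nuclear over cytoplasmic p65 intensity ratio per well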). The note with it: HUVEC TNFa-induced p65 nuclear translocation; cell count: measured here: nuclei count (cytotoxicity indicator), at 2.08 µM; inhibition: at 2 µM, stronger effect = higher value, 0% TNFa-plus-vehicle, 100% no-TNFa wells.
Assay [2] is described as follows: inhibitors of mutant huntingtin aggregation, primary screen, imaging, exon1htt(103Q)mCFP cells, high-content imaging (AID 483;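 active = visual image review flags a hit and inhibition of aggregation exceeds 20%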;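 also: compound exposure lasted 3 days before fixation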;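 as to nuclei count: percent of the per-plate median nuclei count of sample wells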). The note with it: exon1htt(103Q)mCFP cell line, aggregate imaging, at 2 µM; inhibition of aggregation: stronger effect = higher value; nuclei count: measured here: cell count, toxicity.
Assay [3] can be described thus: inhibitors of E-selectin induction by TNFa, primary screen, imaging, HUVEC, immunofluorescence, MLSMR starter and 10KST1 sets (AID 487;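 active = visually confirmed hit in the image check and inhibition above 20%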;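 as to inhibition: signal is fraction of cell area covered by stained E-selectin grains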;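 as to nuclei count: 100% = median nuclei count of all wells on the same plate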). The conditions noted are these: HUVEC TNFalpha-induced E-selectin immunofluorescence imaging, at 2 µM; inhibition: stronger effect = higher value; nuclei count: measured here: cell number, toxicity.
Assay [4] concerns the target Voltage-gated potassium channel subunit beta-2 (Rattus norvegicus) (UniProt P62483). The experiment in a line: KvBeta enzyme negative modulators, primary screen, biochemical, NADPH fluorescence (AID 622;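 active = fluorescence slope higher than the sample average by over 3 SD, cut at about -0.22 in these data, passing the limit was not always enough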;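 also: slope of raw intensity against log time taken from 70 to 1610 s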). The note with it: recombinant KvBeta, 4-cyanobenzaldehyde reduction, at 10 µM, stronger effect = higher value.
The target is the same in assay [5]. In words: KvBeta positive modulators, primary screen, biochemical, NADPH fluorescence (AID 623;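 active = NADPH fluorescence slope more negative than the mean of all samples by about 3 SD, 99.7% confidence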;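 also: fluorescence intensity change per second fitted from 20 to 320 s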). The note with it: Recombinant KvBeta, NADPH fluorescence decrease slope, 10 min; at 10 µM; stronger effect = lower value.
Assay [6] deals with Muscarinic acetylcholine receptor M4 (Homo sapiens) (UniProt P08173). In words: compounds altering M4/GIRK thallium flux, either direction, primary screen, M4 allosteric agonist project, cell-based, HEK293 M4/GIRK, BTC-AM (AID 625;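 active = fluorescence slope after compound addition differing from the mean of all tested samples at 99.7% confidence, mostly higher but some lower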;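 also: thallium influx through GIRK channels coupled to M4 in HEK293 cells with BTC-AM dye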). The note with it: at 10 µM, actives lie on both sides. An outline of the steps:
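assay system = HEK293 cells with M4 receptor and GIRK channels | medium = pH 7.3 thallium assay buffer | doses = 10 µM final, single point | timing = cells overnight at 37 °C, BTC-AM loading 1 h, reads 2 min total | signal = BTC-AM fluorescence, 1 Hz kinetic reads | read-out = post-addition slope, 15–24 s, of baseline-normalized fluorescence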

A short description of assay [7]: inhibitors of Sendai virus-induced IRF3 signaling, primary screen, TLR/RLR signaling modifier project, cell-based, Sendai virus stimulus, luciferase, 10K MLSCN set (AID 602276;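 active = inhibition at or above 50% at 10 µM; inactive = inhibition below 50%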;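 also: firefly luciferase from ISG56 promoter only with Renilla not read in this screen; 0% = Sendai virus plus DMSO and 100% = medium plus DMSO without virus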). The conditions noted are these: HEK293 RL24 IRF3 luciferase reporter, at 10 µM, stronger effect = higher value.
Assay [8] can be described thus: inhibitors of poly I:C-induced TLR3 signaling, primary screen, cell-based, poly I:C stimulus, luciferase, 10K MLSCN set (AID 602277). The note with it: HEK293-TLR3 RL24 IRF3 luciferase reporter, at 10 µM, stronger effect = higher value.

Sequence of Voltage-gated potassium channel subunit beta-2 (Rattus norvegicus) (P62483 whole entry, looked up): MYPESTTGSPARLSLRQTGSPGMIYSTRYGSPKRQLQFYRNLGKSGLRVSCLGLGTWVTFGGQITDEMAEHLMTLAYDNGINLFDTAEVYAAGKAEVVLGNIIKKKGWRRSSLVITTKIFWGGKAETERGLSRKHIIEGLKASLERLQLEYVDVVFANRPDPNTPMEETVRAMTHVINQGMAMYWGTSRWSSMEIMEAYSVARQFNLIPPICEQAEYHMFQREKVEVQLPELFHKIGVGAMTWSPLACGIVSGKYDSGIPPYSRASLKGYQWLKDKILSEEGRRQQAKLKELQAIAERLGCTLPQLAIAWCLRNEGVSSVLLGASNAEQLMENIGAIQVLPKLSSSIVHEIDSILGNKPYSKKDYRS
Sequence of Muscarinic acetylcholine receptor M4 (Homo sapiens) (P08173 whole entry, looked up): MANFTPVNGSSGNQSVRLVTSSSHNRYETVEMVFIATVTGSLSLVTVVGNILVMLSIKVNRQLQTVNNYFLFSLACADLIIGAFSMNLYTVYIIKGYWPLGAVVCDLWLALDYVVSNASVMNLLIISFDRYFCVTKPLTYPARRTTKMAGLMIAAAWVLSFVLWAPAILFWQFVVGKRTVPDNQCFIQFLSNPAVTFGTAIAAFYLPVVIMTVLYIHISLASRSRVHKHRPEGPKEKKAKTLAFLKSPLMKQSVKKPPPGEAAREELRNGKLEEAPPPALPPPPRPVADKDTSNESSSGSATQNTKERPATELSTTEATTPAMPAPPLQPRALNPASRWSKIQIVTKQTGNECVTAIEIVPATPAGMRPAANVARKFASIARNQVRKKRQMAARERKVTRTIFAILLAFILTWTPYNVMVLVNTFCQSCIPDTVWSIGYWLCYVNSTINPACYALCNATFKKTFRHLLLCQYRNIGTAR

As for `COc1ccc(Cl)cc1NC(=O)c1oc(C)nc1C`, in assay [1], the cell count came to 555. Also, the inhibition (in general, the drop in the measured response relative to a control, in per cent) was -0.7% (inactive) in assay [1], -1% (inactive) in assay [3], 25.6% (inactive) in assay [7] and 42.6% (inactive) in assay [8]. Moreover, the inhibition of aggregation in assay [2] was -0.3% (inactive). The nuclei count in assay [2] worked out at 97.4%; in assay [3], 108%. For the same compound, the fluorescence slope in assay [4] is -0.35 (inactive); in assay [6], 0.00568 (inactive). The NADPH fluorescence slope in assay [5] was -4.4e-05 (inactive).

As for `CCOC(=O)c1nnn(-c2nonc2NC(C)=O)c1C`, the cell count in assay [1] was 323. Moreover, the inhibition was 6.5% (inactive) in assay [1], -39.1% (inactive) in assay [3], 17.3% (inactive) in assay [7] and 14% (inactive) in assay [8]. In addition, the inhibition of aggregation in assay [2] was -14.1% (inactive). Moreover, the nuclei count in assay [2] worked out at 98.9%; in assay [3] it was 93.3%. Moreover, the values for the fluorescence slope in assay [4] and in assay [6] were -0.58 (inactive) and 0.00665 (inactive), respectively. Moreover, in assay [5], the NADPH fluorescence slope was -1.6e-05 (inactive).

On to `CSc1nnc2c3ccccc3n(CCc3ccccc3)c2n1`, for which the cell count in assay [1] worked out at 665. Further, the inhibition is -0.5% (inactive) in assay [1], 19.4% (inactive) in assay [3], -13.2% (inactive) in assay [7] and -163% (inactive) in assay [8]. In addition, in assay [2], the inhibition of aggregation is 20.5% (inactive). Moreover, the nuclei count was found to be 83.8% in assay [2] and 104% in assay [3]. Moreover, the fluorescence slope in assay [4] is -0.342 (inactive); in assay [6], 0.00531 (inactive). The NADPH fluorescence slope in assay [5] was 1.9e-05 (inactive).

In the case of `CCC(C)OC(=O)n1ccc(C(=O)Nc2nccs2)n1` (centres undefined), the cell count in assay [1] was 604. Moreover, the inhibition in assay [1] is -8.2% (inactive); in assay [3] it was -79.6% (inactive); in assay [7] it was -5.02% (inactive); in assay [8], -27.4% (inactive). Moreover, in assay [2], the inhibition of aggregation is 8.2% (inactive). In addition, the nuclei count in assay [2] was 95%; in assay [3], 131%. In addition, the results for the fluorescence slope in assay [4] and in assay [6] were -0.575 (inactive) and 0.00527 (inactive), respectively. Besides, in assay [5], the NADPH fluorescence slope is -1.9e-05 (inactive).

As to `CCN(c1ccccc1)S(=O)(=O)c1ccc(F)cc1C`, the cell count in assay [1] came out at 207. Further, the inhibition was 4.7% (inactive) in assay [1], -11.8% (inactive) in assay [3], 12.3% (inactive) in assay [7] and 22.6% (inactive) in assay [8]. Also, the inhibition of aggregation in assay [2] is -4.7% (inactive). Besides, the nuclei count in assay [2] came out at 66.7%; in assay [3], 119%. The fluorescence slope was -0.58 (inactive) in assay [4] and 0.00509 (inactive) in assay [6]. The NADPH fluorescence slope in assay [5] was -2.3e-05 (inactive).

In the case of `CC(=O)c1cc(-c2ccccc2)n(CC(=O)N2CCC(N3CCCCC3)CC2)c1C`, the cell count in assay [1] was 263. In addition, the inhibition was 7.9% (inactive) in assay [1], -37.4% (inactive) in assay [3], 14.8% (inactive) in assay [7] and 30.7% (inactive) in assay [8]. Moreover, the inhibition of aggregation in assay [2] is -0.7% (inactive). In addition, the nuclei count is 96.8% in assay [2] and 115% in assay [3]. In addition, the fluorescence slope is -0.545 (inactive) in assay [4] and 0.00662 (inactive) in assay [6]. In addition, the NADPH fluorescence slope in assay [5] is -3.5e-05 (inactive).

As to `COCCNC(=O)C(C)OC(=O)c1nsc(Cl)c1Cl` (centres undefined), the cell count in assay [1] came out at 551. The inhibition in assay [1] was -8.3% (inactive); in assay [3], -45.1% (inactive); in assay [7], -6.04% (inactive); in assay [8], -22% (inactive). Further, the inhibition of aggregation in assay [2] is 0.5% (inactive). The nuclei count in assay [2] came to 101%; in assay [3] it was 115%. Also, the fluorescence slope in assay [4] was -0.317 (inactive); in assay [6], 0.00545 (inactive). For the same compound, the NADPH fluorescence slope in assay [5] is 1e-05 (inactive).

For the compound `COC(=O)c1sccc1NC(=O)c1ccncc1`, the cell count in assay [1] came to 467. Besides, the inhibition in assay [1] is 5.7% (inactive); in assay [3], -36.5% (inactive); in assay [7], 12% (inactive); in assay [8], -9.7% (inactive). Further, in assay [2], the inhibition of aggregation is 7.5% (inactive). For the same compound, the nuclei count in assay [2] amounted to 103%; in assay [3], 122%. The fluorescence slope in assay [4] was -0.49 (inactive); in assay [6], 0.00518 (inactive). For the same compound, the NADPH fluorescence slope in assay [5] was -3.8e-05 (inactive).

On to `COC(=O)Nc1ccc(S(=O)(=O)N2CCN(c3ccc(F)cc3)CC2)cc1`, for which the cell count in assay [1] was 381. In addition, the inhibition in assay [1] was -3.7% (inactive); in assay [3] it was -124% (inactive); in assay [7] it was 6.88% (inactive); in assay [8], 13.6% (inactive). Further, the inhibition of aggregation in assay [2] is 12.1% (inactive). Moreover, the nuclei count in assay [2] was determined as 100%; in assay [3], 123%. Moreover, the fluorescence slope is -0.564 (inactive) in assay [4] and 0.00356 (inactive) in assay [6]. For the same compound, the NADPH fluorescence slope in assay [5] is -0.000131 (inactive).

Take `Cn1cccc1-c1nc2ccc(NC(=O)c3ccco3)cc2[nH]1`: in assay [1], the cell count was determined as 293. Also, the inhibition was -0.9% (inactive) in assay [1], -8.2% (inactive) in assay [3], -37.6% (inactive) in assay [7] and -102% (inactive) in assay [8]. In addition, the inhibition of aggregation in assay [2] is -0.8% (inactive). Also, the nuclei count worked out at 86.3% in assay [2] and 110% in assay [3]. The fluorescence slope was -0.429 (inactive) in assay [4] and 0.00457 (inactive) in assay [6]. Moreover, the NADPH fluorescence slope in assay [5] is 1e-06 (inactive).

For the compound `CCc1cccc2c(=O)c(C(=O)NCCN3CCOCC3)c[nH]c12`, in assay [1], the cell count stood at 584. Besides, the inhibition in assay [1] was 8.2% (inactive); in assay [3], 27.3% (inactive); in assay [7], 1.65% (inactive); in assay [8], 18.5% (inactive). Besides, the inhibition of aggregation in assay [2] was -3.6% (inactive). The nuclei count in assay [2] came out at 110%; in assay [3], 91.2%. The fluorescence slope in assay [4] is -0.558 (inactive); in assay [6], 0.00469 (inactive). Besides, the NADPH fluorescence slope in assay [5] is -5.3e-05 (inactive).

`O=C1c2oc3ccccc3c(=O)c2C(c2ccccn2)N1Cc1ccccc1` (centres undefined): the cell count in assay [1] came out at 440. Besides, the inhibition in assay [1] is -8.7% (inactive); in assay [3] it was -49.4% (inactive); in assay [7] it was -16.4% (inactive); in assay [8] it was -22.3% (inactive). In assay [2], the inhibition of aggregation is 1.8% (inactive). For the same compound, the nuclei count in assay [2] was determined as 106%; in assay [3] it was 125%. For the same compound, the fluorescence slope in assay [4] is -0.563 (inactive); in assay [6], 0.00477 (inactive). In addition, in assay [5], the NADPH fluorescence slope was -9.3e-06 (inactive).

Regarding `CCn1c(SCC(=O)Nc2nnc(C)s2)nnc1-c1ccncc1`, the cell count in assay [1] is 554. For the same compound, the inhibition in assay [1] is -17.9% (inactive); in assay [3], -53.1% (inactive); in assay [7], 15.2% (inactive); in assay [8] it was 0.883% (inactive). Besides, in assay [2], the inhibition of aggregation was 25.6% (inactive). The results for the nuclei count in assay [2] and in assay [3] were 92.8% and 114%, respectively. Further, the fluorescence slope in assay [4] was -0.301 (inactive); in assay [6], 0.00811 (inactive). Moreover, in assay [5], the NADPH fluorescence slope is -5.1e-05 (inactive).

Take `CC(NC(=O)c1ccc(F)cc1)C(c1cccs1)N1CCN(C)CC1` (centres undefined): in assay [1], the cell count amounted to 466. The inhibition was -7.5% (inactive) in assay [1], 23% (inactive) in assay [3], 5.9% (inactive) in assay [7] and 15.9% (inactive) in assay [8]. Also, the inhibition of aggregation in assay [2] is -8.9% (inactive). Further, the nuclei count in assay [2] was 93.6%; in assay [3], 92.2%. Further, the fluorescence slope in assay [4] was -0.424 (inactive); in assay [6], 0.00581 (inactive). Further, the NADPH fluorescence slope in assay [5] is -5e-05 (inactive).
